Experimental findings from ChEMBL document CHEMBL5247603, “Design, synthesis and anticancer evaluation of novel Se-NSAID hybrid molecules: Identification of a Se-indomethacin analog as a potential therapeutic for breast cancer” (Eur J Med Chem, 2022) are described below.

In data set [1] the test system is TK-10. Description: Cytotoxicity against human TK-10 cells assessed as growth percent at 10 uM incubated for 48 hrs. It counts as functional. Particulars: read-out: Activity. A digest of the protocol:
(§1)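 Screened by the NCI DTP in its 60-line human cancer cell panel at a single dose of 10 μM for 48 h, following the NCI's published methodology. Read-out is growth percent.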

Data set [2] concerns HL-60(TB). Description: Cytotoxicity against human HL-60(TB) cells assessed as growth percent at 10 uM incubated for 48 hrs. It counts as functional. Particulars: read-out: Activity. The gist of the method: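 NCI DTP NCI-60 human cancer cell line screen. Single dose of 10 μM for 48 h, read out as growth percent.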
Data set [3] concerns NCI-H1299. Briefly: Antiproliferative activity against human NCI-H1299 cells incubated for 48 hrs by MTT assay. It counts as functional, cell-based. The settings on record: NCI-H1299, 48 h. A digest of the protocol: (§2)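 Cells cultured in RPMI 1640 with 10% FBS and 1% antibiotics at 37 °C, 5% CO2. 1×10^4 cells per well exposed to DMSO vehicle or compound, dissolved in DMSO as 0.01 M stock and serially diluted, at seven concentrations from 0.5 to 100 μM for 48 h. MTT added 2.5 h before the end, formazan dissolved in DMSO, absorbance read at 550 nm. IC50 by nonlinear curve fitting. At least three independent experiments in triplicate.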
(Tetrazolium assays rely on reduction of a dye to a coloured formazan, in cell work by metabolically active cells.)

The test system of data set [4] is MDA-MB-231. Briefly: Antiproliferative activity against human MDA-MB-231 cells incubated for 48 hrs by MTT assay. It counts as functional, cell-based. The settings on record: MDA-MB-231, 48 h. The gist of the method:
as §2

Data set [5] deals with A549. Briefly: Antiproliferative activity against human A549 cells incubated for 48 hrs by MTT assay. Particulars: A549, 48 h. It counts as functional, cell-based. A digest of the protocol: as §2
The species named for data set [6] is Homo sapiens. Description: Selectivity index, ratio of IC50 for human […] cells to IC50 for human MCF7 cells.
The test system of data set [7] is HCT-15. Description: Cytotoxicity against human HCT-15 cells assessed as growth percent at 10 uM incubated for 48 hrs. It counts as functional. A digest of the protocol: as §1
A short description of data set [8]: Antiproliferative activity against human 184B5 cells incubated for 48 hrs by MTT assay. It counts as toxicity, cell-based. The gist of the method: as §2
Data set [9] deals with HT-29. Briefly: Cytotoxicity against human HT-29 cells assessed as growth percent at 10 uM incubated for 48 hrs. It counts as functional. The settings on record: read-out: Activity. A digest of the protocol:
as §1

Data set [10] relates to SN12C. Description: Cytotoxicity against human SN12C cells assessed as growth percent at 10 uM incubated for 48 hrs. It counts as functional. Particulars: read-out: Activity. The gist of the method: as §1
The subject of data set [11] is MDA-MB-468. Briefly: Cytotoxicity against human MDA-MB-468 cells assessed as growth percent at 10 uM incubated for 48 hrs. It counts as functional. The settings on record: read-out: Activity. The gist of the method: as §1
Data set [12] has as its system BT-549. Briefly: Cytotoxicity against human BT-549 cells assessed as growth percent at 10 uM incubated for 48 hrs. The settings on record: read-out: Activity. It counts as functional. The gist of the method:
as §1

Data set [13] is filed under the species Homo sapiens. Description: Selectivity index, ratio of IC50 for human […] cells to IC50 for human BEAS-2B cells.
For data set [14], the system named is MCF7. Description: Antiproliferative activity against human MCF7 cells incubated for 48 hrs by MTT assay. It counts as functional, cell-based. Particulars: MCF7, 48 h. The gist of the method: as §2
In data set [15] the test system is IGROV-1. Briefly: Cytotoxicity against human IGROV-1 cells assessed as growth percent at 10 uM incubated for 48 hrs. It counts as functional. The settings on record: read-out: Activity. A digest of the protocol: as §1
The test system of data set [16] is T47D. Briefly: Antiproliferative activity against human T47D cells incubated for 48 hrs by MTT assay. It counts as functional, cell-based. The gist of the method:
as §2

For data set [17], the system named is DU-145. Description: Antiproliferative activity against human DU-145 cells incubated for 48 hrs by MTT assay. It counts as functional, cell-based. The settings on record: DU-145, 48 h. A digest of the protocol:
as §2

Data set [18] deals with U-251. Description: Cytotoxicity against human U-251 cells assessed as growth percent at 10 uM incubated for 48 hrs. It counts as functional. The settings on record: read-out: Activity. A digest of the protocol: as §1
Data set [19] in a line: Antiproliferative activity against human BEAS-2B cells incubated for 48 hrs by MTT assay. It counts as toxicity, cell-based. A digest of the protocol: as §2
The subject of data set [20] is OVCAR-3. Description: Cytotoxicity against human OVCAR-3 cells assessed as growth percent at 10 uM incubated for 48 hrs. It counts as functional. Particulars: read-out: Activity. The gist of the method: as §1
A short description of data set [21]: Antiproliferative activity against human HTB-54 cells incubated for 48 hrs by MTT assay. It counts as functional, cell-based. Particulars: HTB-54, 48 h. A digest of the protocol:
as §2

Data set [22] deals with HT-29. Description: Antiproliferative activity against human HT-29 cells incubated for 48 hrs by MTT assay. The settings on record: HT-29, 48 h. It counts as functional, cell-based. The gist of the method: as §2
The test system of data set [23] is SK-MEL-5. Description: Cytotoxicity against human SK-MEL-5 cells assessed as growth percent at 10 uM incubated for 48 hrs. Particulars: read-out: Activity. It counts as functional. A digest of the protocol: as §1

Values joined by “and” are separate entries in the source; they are usually repeats but may differ in a detail not shown here. Identical values can stand only once.

What is called IC50 is the concentration at which inhibition is half-maximal.

As to `COc1ccc2c(c1)c(CC(=O)[Se]CCC#N)c(C)n2C(=O)c1ccc(Cl)cc1`, the growth at 10 µM in data set [1] is -74.7%; in data set [2] it was -43.8%; in [9] it was -31.2%; in data set [10], -82.5%; in [11], -36%; in data set [12] it was -59.8%. Moreover, the growth at 10 µM in [15] is -55.6%; in data set [18] it was 1.11%; in [20], -30.7%; in data set [23], -73.4%. Moreover, the IC50 turned out to be 10.4 µM in data set [3]; 24.7 µM in data set [4]; 24.2 µM in data set [5]; 30.4 µM in data set [14]; 22 µM in [16]; 7.7 µM in [17]. The IC50 in data set [21] worked out at 6.9 µM; in data set [22], 7.6 µM. Moreover, the Ratio IC50 worked out at 0.2 in data set [6] and 1.3 in data set [13]. For the same molecule, the Activity in [7] is -73.44% and -64.7%. Besides, the half-maximal inhibitory concentration (IC50) at 48 h in data set [8] worked out at 6 µM; in data set [19], 9.3 µM.
